Measured values as given in paper PMC11255784 (RSC Advances, 2024).

Assays:
Mtb H37Rv strain = test: Anti-TB activity, Microplate Alamar Blue Assay; assay type: cell-based, Mycobacterium tuberculosis; details: MABA, triplicates
HEK293T cells = test: Cytotoxicity studies on HEK293T cell line; assay type: cell-based, human; details: for Selective index (SI): HEK293T IC50 versus MIC against Mtb H37Rv; for IC50: Homo sapiens, HEK-293T, read-out: IC50 (HEK293T)
Outline: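 Normal human embryonic kidney HEK293T cells were exposed to test compounds over a dose range of 7 to 2000 μM, and cell proliferation was read as OD at 450 nm to give IC50.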

Mtb H37Rv = details: cited from earlier work
[1] = Mycobacterium tuberculosis, H37RV

Compound	MIC (Mtb H37Rv strain; [1]) [µg/mL]	further results
2-(4-(Phenylglycyl) piperazin-1-yl)-1,8-naphthyridine-3-carbonitrile [ANC-1]	–	MIC (Mtb H37Rv strain): 25 µg/mL; MIC (Mtb H37Rv strain; value in brackets): 67.12 µM
N#Cc1cc2cccnc2nc1N1CCN(CC(=O)Nc2ccccc2)CC1 [ANA-1, 2-(4-(3-Cyano-1,8-naphthyridin-2-yl)piperazin-1-yl)-N-phenylacetamide]	12.5	Selective index (SI) (HEK293T cells): 17; IC50 (HEK293T cells): 580 ± 20.2 µM
CCc1ccc(NC(=O)CN2CCN(c3nc4ncccc4cc3C#N)CC2)cc1 [ANA-2, 2-(4-(3-Cyano-1,8-naphthyridin-2-yl)piperazin-1-yl)-N-(4-ethylphenyl)acetamide]	25	–
Cc1ccc(NC(=O)CN2CCN(c3nc4ncccc4cc3C#N)CC2)cc1C [ANA-3, 2-(4-(3-Cyano-1,8-naphthyridin-2-yl)piperazin-1-yl)-N-(3,4-dimethylphenyl)acetamide]	25	–
N#Cc1cc2cccnc2nc1N1CCN(CC(=O)Nc2ccc(F)cc2)CC1 [ANA-4, 2-(4-(3-Cyano-1,8-naphthyridin-2-yl)piperazin-1-yl)-N-(4-fluorophenyl)acetamide]	25	–
N#Cc1cc2cccnc2nc1N1CCN(CC(=O)Nc2ccc(Br)cc2)CC1 [ANA-5, N-(4-Bromophenyl)-2-(4-(3-cyano-1,8-naphthyridin-2-yl)piperazin-1-yl)acetamide]	25	–
N#Cc1cc2cccnc2nc1N1CCN(CC(=O)Nc2ccccc2F)CC1 [ANA-6, 2-(4-(3-Cyano-1,8-naphthyridin-2-yl)piperazin-1-yl)-N-(2-fluorophenyl)acetamide]	12.5	Selective index (SI) (HEK293T cells): 23; IC50 (HEK293T cells): 753 ± 7.63 µM
N#Cc1cc2cccnc2nc1N1CCN(CC(=O)Nc2ccccc2[N+](=O)[O-])CC1 [ANA-7, 2-(4-(3-Cyano-1,8-naphthyridin-2-yl)piperazin-1-yl)-N-(2-nitrophenyl)acetamide]	12.5	Selective index (SI) (HEK293T cells): 19; IC50 (HEK293T cells): 571.2 ± 4.45 µM
N#Cc1cc2cccnc2nc1N1CCN(CC(=O)Nc2cccc(C(F)(F)F)c2)CC1 [ANA-8, 2-(4-(3-Cyano-1,8-naphthyridin-2-yl)piperazin-1-yl)-N-(3(trifluoromethyl)phenyl)acetamide]	12.5	–
N#Cc1cc2cccnc2nc1N1CCN(CC(=O)Nc2ccc(F)c(F)c2)CC1 [ANA-9, 2-(4-(3-Cyano-1,8-naphthyridin-2-yl)piperazin-1-yl)-N-(3,4-difluorophenyl)acetamide]	25	–
N#Cc1cc2cccnc2nc1N1CCN(CC(=O)Nc2cccc([N+](=O)[O-])c2)CC1 [ANA-10, 2-(4-(3-Cyano-1,8-naphthyridin-2-yl)piperazin-1-yl)-N-(3-nitrophenyl)acetamide]	12.5	–
N#Cc1cc2cccnc2nc1N1CCN(CC(=O)Nc2ccc([N+](=O)[O-])cc2)CC1 [ANA-11, 2-(4-(3-Cyano-1,8-naphthyridin-2-yl)piperazin-1-yl)-N-(4-nitrophenyl)acetamide]	25	–
N#Cc1cc2cccnc2nc1N1CCN(C(=O)c2ccc([N+](=O)[O-])o2)CC1 [ANA-12, 2-(4-(5-Nitrofuran-2-carbonyl)piperazin-1-yl)-1,8-naphthyridine-3-carbonitrile]	6.25	Selective index (SI) (HEK293T cells): 27; IC50 (HEK293T cells): 451 ± 20.2 µM
CCc1ccc(NCC(=O)N2CCN(c3nc4ncccc4cc3C#N)CC2)cc1 [ANC-2, 2-(4-((4-Ethylphenyl)glycyl)piperazin-1-yl)-1,8-naphthyridine-3-carbonitrile]	12.5	Selective index (SI) (HEK293T cells): 11; IC50 (HEK293T cells): 330 ± 3.4 µM
Cc1ccc(NCC(=O)N2CCN(c3nc4ncccc4cc3C#N)CC2)cc1C [ANC-3, 2-(4-((3,4-Dimethylphenyl)glycyl)piperazin-1-yl)-1,8-naphthyridine-3-carbonitrile]	50	–
N#Cc1cc2cccnc2nc1N1CCN(C(=O)CNc2ccc(F)cc2)CC1 [ANC-5, 2-(4-((4-Fluorophenyl)glycyl)piperazin-1-yl)-1,8-naphthyridine-3-carbonitrile]	25	–

Compound	MIC (Mtb H37Rv strain; [1]) [µg/mL]	further results
N#Cc1cc2cccnc2nc1N1CCN(C(=O)CNc2ccc(Cl)cc2)CC1 [ANC-6, 2-(4-((4-Chlorophenyl)glycyl)piperazin-1-yl)-1,8-naphthyridine-3-carbonitrile]	25	–
N#Cc1cc2cccnc2nc1N1CCN(C(=O)CNc2ccc(Br)cc2)CC1 [ANC-7, 2-(4-((4-Bromophenyl)glycyl)piperazin-1-yl)-1,8-naphthyridine-3-carbonitrile]	25	–
N#Cc1cc2cccnc2nc1N1CCN(C(=O)CNc2ccccc2F)CC1 [ANC-8, 2-(4-((2-Fluorophenyl)glycyl)piperazin-1-yl)-1,8-naphthyridine-3-carbonitrile]	25	–
N#Cc1cc2cccnc2nc1N1CCN(C(=O)CNc2ccccc2I)CC1 [ANC-9, 2-(4-((2-Iodophenyl)glycyl)piperazin-1-yl)-1,8-naphthyridine-3-carbonitrile]	25	–
N#Cc1cc2cccnc2nc1N1CCN(C(=O)CNc2ccc(Br)cc2[N+](=O)[O-])CC1 [ANC-10, 2-(4-((4-Bromo-2-nitrophenyl)glycyl)piperazin-1-yl)-1,8-naphthyridine-3-carbonitrile]	> 50	–
N#Cc1cc2cccnc2nc1N1CCN(C(=O)CNc2cccc(Cl)c2)CC1 [ANC-11, 2-(4-((3-Chlorophenyl)glycyl)piperazin-1-yl)-1,8-naphthyridine-3-carbonitrile]	50	–
N#Cc1cc2cccnc2nc1N1CCN(C(=O)CNc2cccc(C(F)(F)F)c2)CC1 [ANC-12, 2-(4-((3-(Trifluoromethyl)phenyl)glycyl)piperazin-1-yl)-1,8-naphthyridine-3-carbonitrile]	25	–
N#Cc1cc2cccnc2nc1N1CCN(C(=O)CNc2ccc(Cl)cc2Cl)CC1 [ANC-13, 2-(4-((2,4-Dichlorophenyl)glycyl)piperazin-1-yl)-1,8-naphthyridine-3-carbonitrile]	50	–
N#Cc1cc2cccnc2nc1N1CCN(C(=O)CNc2ccc(F)c(F)c2)CC1 [ANC-14, 2-(4-((3,4-Difluorophenyl)glycyl)piperazin-1-yl)-1,8-naphthyridine-3-carbonitrile]	> 50	–
N#Cc1cc2cccnc2nc1N1CCNCC1 [ANI-1, 2-(Piperazin-1-yl)-1,8-naphthyridine-3-carbonitrile]	25	–
N#Cc1cc2cccnc2nc1N1CCN(C(=O)CCl)CC1 [ANI-2, 2-(4-(2-Chloroacetyl)piperazin-1-yl)-1,8-naphthyridine-3-carbonitrile]	25	–
CC[C@@H](CO)NCCN[C@@H](CC)CO [Ethambutol, reference compound]	6.25	–
NNC(=O)c1ccncc1 [Isoniazid, reference compound]	0.36	–
CO[C@H]1/C=C/O[C@@]2(C)Oc3c(C)c(O)c4c(O)c(c(/C=N/N5CCN(C)CC5)c(O)c4c3C2=O)NC(=O)/C(C)=C\C=C\[C@H](C)[C@H](O)[C@@H](C)[C@@H](O)[C@@H](C)[C@H](OC(C)=O)[C@@H]1C [Rifampicin, reference compound]	3.13	inhibition against Mtb H37Rv (Mtb H37Rv): 98%
Nc1ccc(C(=O)O)c(O)c1 [p-Amino salicylic acid, reference compound]	12.5	–
